Measured values as given in publication PMC8263925 (The Journal of General Physiology, 2021).
Changes are numbered by the printed parent chain.

What was measured:
Type in all cases: cell-based
monomeric Hv1 = biological target: T1, monomeric Hv1 (Homo sapiens, UniProt Q96D96); assay: Inside-out patch time course of inhibition, monomeric Hv1 chimera; conditions: 50 µM
T1 sequence (Q96D96 97-227 limits assumed): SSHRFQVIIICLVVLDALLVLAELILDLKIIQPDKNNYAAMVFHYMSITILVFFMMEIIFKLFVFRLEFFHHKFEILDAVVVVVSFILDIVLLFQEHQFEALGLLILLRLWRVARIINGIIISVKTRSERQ

Hv1 E171Q = biological target: T2, Hv1 E171Q (Homo sapiens, UniProt Q96D96, E171Q); assay: Inside-out patch time course of inhibition, mutant channel; conditions: 50 µM
T2 sequence (Q96D96 1-273 E171Q): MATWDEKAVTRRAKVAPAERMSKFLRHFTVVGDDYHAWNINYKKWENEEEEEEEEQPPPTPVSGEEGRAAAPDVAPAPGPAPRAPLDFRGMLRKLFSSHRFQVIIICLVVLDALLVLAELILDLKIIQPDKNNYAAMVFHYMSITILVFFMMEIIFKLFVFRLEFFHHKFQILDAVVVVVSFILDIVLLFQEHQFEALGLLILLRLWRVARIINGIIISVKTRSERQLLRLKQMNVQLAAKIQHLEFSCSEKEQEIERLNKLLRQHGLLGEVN
How it was run: (§1)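 Xenopus oocytes injected with mutant-channel mRNA 1–3 d earlier, kept at 18°C in ND96. Inside-out patches at 22 ± 1°C in symmetric Mes/TEA solutions, pH 6.0. Held at −40 mV and pulsed to +120 mV at relative depolarization time 0.2 (3 s/15 s). 50 µM perfused into bath. End-pulse current leak- and rundown-corrected. Decay fitted double-exponentially (τfast, τslow, cfast, cslow); washout recovery single-exponentially (τoff).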

Hv1 D185A = biological target: T3, Hv1 D185A (Homo sapiens, UniProt Q96D96, D185A); assay: as above; conditions: 50 µM
T3 sequence (Q96D96 1-273 D185A): T2 sequence (Q96D96 1-273 E171Q) with Q171E, D185A
How it was run: as §1

Hv1 E153C = biological target: T4, Hv1 E153C (Homo sapiens, UniProt Q96D96, E153C); assay: as above
T4 sequence (Q96D96 1-273 E153C): T2 sequence (Q96D96 1-273 E171Q) with E153C, Q171E
How it was run: as §1

Hv1 D112E = biological target: T5, Hv1 D112E (Homo sapiens, UniProt Q96D96, D112E); assay: Inside-out patch time course of inhibition, mutant channel; conditions: 50 µM, RDT 0.1
T5 sequence (Q96D96 1-273 D112E): T2 sequence (Q96D96 1-273 E171Q) with D112E, Q171E
How it was run: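 Mutant channel expressed in oocytes. Inside-out patches, pH 6.0 both sides, 22 ± 1°C. Holding −40 mV, depolarizations to +120 mV at relative depolarization time 0.1 (2 s/20 s) to follow slow kinetics, with matched WT comparison. 50 µM perfused into bath. Isochronal end-pulse current, leak- and rundown-corrected. Decay fitted with a double-exponential function for fast and slow components.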

Hv1 WT = biological target: T6, Hv1 WT (Homo sapiens, UniProt Q96D96); assay: G-V
T6 sequence (Q96D96 1-273): T2 sequence (Q96D96 1-273 E171Q) with Q171E
How it was run: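 Oocytes expressing WT channel (mRNA injected 1–3 d before). Inside-out patches at 22 ± 1°C; bath and pipette 100 mM Mes, 30 mM TEA methanesulfonate, 5 mM TEA chloride, 5 mM EGTA, pH 6.0. Steps to −20 to +130 mV, tails at −40 mV, with or without 50 µM in bath. G = (Itest − Itail)/(Vtest − Vtail), rundown-corrected via reference step. Boltzmann fit gave V1/2 and slope. ≥5 patches, SEM.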

Hv1 D174E = biological target: T7, Hv1 D174E (Homo sapiens, UniProt Q96D96, D174E); assay: Inside-out patch time course of inhibition, mutant channel
T7 sequence (Q96D96 1-273 D174E): T2 sequence (Q96D96 1-273 E171Q) with Q171E, D174E
How it was run: as §1

SMILES: Cc1[nH]c(N)nc1CCC(=O)c1cc(F)cc(F)c1 [HIF, 3-(2-amino-5-methyl-1H-imidazol-4-yl)-1-(3,5-difluorophenyl)propan-1-one]
- extent of inhibition compared with WT (monomeric Hv1): not reduced
- reduction of the extent of inhibition vs WT (Hv1 E171Q): 46%
- τslow (Hv1 E171Q; too slow to be accurately quantified): > 200 s
- effect of mutation on extent or time course of inhibition (Hv1 D185A): did not appreciably affect
- total extent of inhibition vs WT (Hv1 E153C; 50 µM): did not decrease
- relative contribution of the slow component, cslow / (cfast + cslow) (Hv1 E153C; 50 μM, RDT = 0.2): 0.80
- τoff, recovery from inhibition (Hv1 E153C; after 50 µM, RDT = 0.2): 294 ± 57 s
- fast component of the inhibition process (Hv1 D112E): eliminated
- slow component of the inhibition process (Hv1 D112E): unaffected
- shift to more positive potentials in the V1/2 of activation (Hv1 WT; 50 μM, pHi = pHo = 6.0): ~15 mV
- slope of G-V curve in the presence of inhibitor (Hv1 WT; 50 µM, pHi = pHo = 6.0 (11 ± 1 without HIF)): 13 ± 1 mV
- V1/2 of G-V curve in the presence of inhibitor (Hv1 WT; 50 µM, pHi = pHo = 6.0 (53 ± 3 mV without HIF)): 68 ± 2 mV
- reduction of the extent of inhibition vs WT (Hv1 D174E; 50 µM): 35%
- τslow (Hv1 D174E; 50 µM, too slow to be accurately quantified): > 200 s
- τoff, recovery from inhibition (Hv1 D174E; after 50 µM, RDT = 0.2): 37 ± 6 s
